Experimental data reported in ChEMBL document CHEMBL4196081, “Synthesis and antimycobacterial activity of 1-(β-d-Ribofuranosyl)-4-coumarinyloxymethyl- / -coumarinyl-1,2,3-triazole” (Eur J Med Chem, 2018).
Converted amounts (≈) assume the structure as drawn.

Experiments:
[1] = test system: Mycobacterium tuberculosis; test: Bactericidal activity against Mycobacterium tuberculosis H37Rv after 4 weeks by MABA; format: functional; conditions: 672 h
[2] = test system: Mycobacterium tuberculosis; test: Antimycobacterial activity against MDR Mycobacterium tuberculosis isolate 591 after 15 days by MABA; format: functional; conditions: isolate 591, 360 h
In short: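 MABA in 7H9 medium on MDR clinical isolate 591: filtered single-cell suspension, 1 × 10^6 cells per well with drug dilutions, aerobic 37 °C; 0.02 % resazurin added on day 15, overnight 37 °C. MIC = lowest concentration preventing blue-to-pink change. Triplicate; medium+inoculum and medium-only controls.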

[3] = test system: Mycobacterium tuberculosis; test: Ratio of MBC to MIC for Mycobacterium tuberculosis H37Rv; format: functional
[4] = test system: Mycobacterium tuberculosis; test: Antimycobacterial activity against Mycobacterium tuberculosis H37Rv after 10 days by MABA; format: functional; conditions: 240 h
In short: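 MABA in 7H9 medium: log-phase culture passed through 8 µm filter, density set by OD600 and McFarland standards, 1 × 10^6 cells per well with drug dilutions; aerobic incubation 37 °C 10 days, then 0.02 % resazurin, overnight 37 °C. MIC = lowest concentration preventing blue-to-pink change. Triplicate; medium+inoculum and medium-only controls.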

[5] = Cytotoxicity against human THP1 cells assessed as cell viability at 75 ug/ml after 48 hrs by MTT assay relative to control; format: cell-based; conditions: THP-1 cells, read-out: Activity
In short: (§1)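 THP-1 cells (human monocytic line) seeded at 10^4 per well and adhered with phorbol myristate acetate (20 ng/mL). Then given fresh RPMI with 10% foetal calf serum and 2 mM L-glutamine, plus compound by serial double dilution (4.68–150 µg/mL), with DMSO and no-DMSO controls. Incubated 24 or 48 h at 37 °C, 5% CO2. MTT added for 4 h, formazan dissolved in DMSO, A540 read, percentage survival calculated.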

[6] = test system: Mycobacterium tuberculosis; test: Potency index, ratio of rifampicin MIC to compound MIC for antimycobacterial activity against MDR Mycobacterium tuberculosis isolate 591; format: functional
[7] = Cytotoxicity against human THP1 cells assessed as cell viability at 37.48 ug/ml after 24 hrs by MTT assay relative to control; format: cell-based; conditions: THP-1 cells, read-out: Activity; in short: as §1
[8] = Selectivity index, ratio of IC50 for cytotoxicity against human THP1 cells to MIC for Mycobacterium tuberculosis H37Rv; format: toxicity, cell-based; conditions: THP-1 cells, read-out: Selectivity Index
In short: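 THP-1 cells, 10^4/well, adhered with PMA 20 ng/mL, in RPMI with 10 % FCS and 2 mM L-glutamine; exposed to 4.68–150 µg/mL for 24 and 48 h at 37 °C, 5 % CO2; MTT 4 h, formazan in DMSO, A540. Index = THP-1 IC50 divided by H37Rv MABA MIC.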

[9] = test system: Mycobacterium tuberculosis; test: Potency index, ratio of isoniazid MIC to compound MIC for antimycobacterial activity against MDR Mycobacterium tuberculosis isolate 591; format: functional
[10] = Cytotoxicity against human THP1 cells assessed as cell viability at 18.72 ug/ml after 48 hrs by MTT assay relative to control; format: cell-based; conditions: THP-1 cells, read-out: Activity; in short: as §1
[11] = Cytotoxicity against human THP1 cells assessed as cell viability at 75 ug/ml after 24 hrs by MTT assay relative to control; format: cell-based; conditions: THP-1 cells, read-out: Activity; in short: as §1
[12] = test system: Mycobacterium tuberculosis; test: Potency index, ratio of ethambutol MIC to compound MIC for antimycobacterial activity against MDR Mycobacterium tuberculosis isolate 591; format: functional
[13] = Cytotoxicity against human THP1 cells assessed as cell viability at 37.48 ug/ml after 48 hrs by MTT assay relative to control; format: cell-based; conditions: THP-1 cells, read-out: Activity; in short: as §1
[14] = Cytotoxicity against human THP1 cells assessed as cell viability at 18.72 ug/ml after 24 hrs by MTT assay relative to control; format: cell-based; conditions: THP-1 cells, read-out: Activity; in short: as §1
[15] = Cytotoxicity against human THP1 cells assessed as cell viability at 9.36 ug/ml after 24 hrs by MTT assay relative to control; format: cell-based; conditions: THP-1 cells, read-out: Activity; in short: as §1
[16] = test system: Mycobacterium tuberculosis; test: Potency index, ratio of streptomycin MIC to compound MIC for antimycobacterial activity against MDR Mycobacterium tuberculosis isolate 591; format: functional
[17] = Cytotoxicity against human THP1 cells assessed as cell viability at 4.68 ug/ml after 48 hrs by MTT assay relative to control; format: cell-based; conditions: THP-1 cells, read-out: Activity; in short: as §1
[18] = Cytotoxicity against human THP1 cells assessed as cell viability at 150 ug/ml after 24 hrs by MTT assay relative to control; format: cell-based; conditions: THP-1 cells, read-out: Activity; in short: as §1
[19] = Cytotoxicity against human THP1 cells assessed as cell viability at 4.68 ug/ml after 24 hrs by MTT assay relative to control; format: cell-based; conditions: THP-1 cells, read-out: Activity; in short: as §1
[20] = Cytotoxicity against human THP1 cells assessed as cell viability at 150 ug/ml after 48 hrs by MTT assay relative to control; format: cell-based; conditions: THP-1 cells, read-out: Activity; in short: as §1
[21] = Cytotoxicity against human THP1 cells assessed as cell viability at 9.36 ug/ml after 48 hrs by MTT assay relative to control; format: cell-based; conditions: THP-1 cells, read-out: Activity; in short: as §1
[22] = test system: THP-1; test: Cytotoxicity against human THP1 cells assessed as growth inhibition after 24 to 48 hrs by MTT assay; format: cell-based; in short: as §1

Compound | MBC [1] [µM] | MIC [2] [µM] | Ratio [3] | MIC [4] [µM] | also measured
O=C(OC[C@H]1O[C@@H](n2cc(-c3ccc4ccc(=O)oc4c3)nn2)[C@H](OC(=O)c2ccccc2)[C@@H]1OC(=O)c1ccccc1)c1ccccc1 | 30.4 (≈ 20 µg/mL) | 30.4 (≈ 20 µg/mL) | 2 | 15.2 (≈ 10 µg/mL) | 
O=C(OC[C@H]1O[C@@H](n2cc(COc3ccc4ccc(=O)oc4c3)nn2)[C@H](OC(=O)c2ccccc2)[C@@H]1OC(=O)c1ccccc1)c1ccccc1 | 26.2 (≈ 18 µg/mL) | 14.5 (≈ 9.97 µg/mL) | 2.25 | 11.6 (≈ 7.98 µg/mL) | 
O=c1ccc2ccc(-c3cn([C@@H]4O[C@H](CO)[C@@H](O)[C@H]4O)nn3)cc2o1 | 46.3 (≈ 16 µg/mL) | 28.9 (≈ 9.98 µg/mL) | 1.6 | 28.9 (≈ 9.98 µg/mL) | 
O=C(OC[C@H]1O[C@@H](n2cc(-c3ccc4c(-c5ccccc5)cc(=O)oc4c3)nn2)[C@H](OC(=O)c2ccccc2)[C@@H]1OC(=O)c1ccccc1)c1ccccc1 | 24.5 (≈ 18 µg/mL) | 13.6 (≈ 9.98 µg/mL) | 2.25 | 10.9 (≈ 8 µg/mL) | 
Cc1cc(=O)oc2cc(OCc3cn([C@@H]4O[C@H](COC(=O)c5ccccc5)[C@@H](OC(=O)c5ccccc5)[C@H]4OC(=O)c4ccccc4)nn3)c(Cl)cc12 | 27.2 (≈ 20 µg/mL) | 20.4 (≈ 15 µg/mL) | 2 | 13.5 (≈ 9.94 µg/mL) | 
Cc1cc(=O)oc2cc(-c3cn([C@@H]4O[C@H](COC(=O)c5ccccc5)[C@@H](OC(=O)c5ccccc5)[C@H]4OC(=O)c4ccccc4)nn3)ccc12 | 26.8 (≈ 18 µg/mL) | 29.8 (≈ 20 µg/mL) | 2.25 | 11.9 (≈ 7.99 µg/mL) | 
Cc1cc(=O)oc2cc(-c3cn([C@@H]4O[C@H](CO)[C@@H](O)[C@H]4O)nn3)c(Cl)cc12 |  | 25.4 (≈ 10 µg/mL) |  | 30.5 (≈ 12 µg/mL) | 
O=C(OC[C@H]1O[C@@H](n2cc(COc3ccc4c(-c5ccccc5)cc(=O)oc4c3)nn2)[C@H](OC(=O)c2ccccc2)[C@@H]1OC(=O)c1ccccc1)c1ccccc1 | 10.5 (≈ 8.02 µg/mL) | 5.2 (≈ 3.97 µg/mL) | 2 | 5.2 (≈ 3.97 µg/mL) | viability at 48 h, 75 ug/ml [5]: 70%; Ratio [6]: 7 - 420; viability at 24 h, 37.48 ug/ml [7]: 81%; selectivity ratio [8]: 37.6; Ratio [9]: 7 - 420; viability at 48 h, 18.72 ug/ml [10]: 84%; viability at 24 h, 75 ug/ml [11]: 81%; Ratio [12]: 7 - 420; viability at 48 h, 37.48 ug/ml [13]: 74%; viability at 24 h, 18.72 ug/ml [14]: 97%; viability at 24 h, 9.36 ug/ml [15]: 100%; Ratio [16]: 7 - 420; viability at 48 h, 4.68 ug/ml [17]: 95%; viability at 24 h, 150 ug/ml [18]: 66%; viability at 24 h, 4.68 ug/ml [19]: 100%; viability at 48 h, 150 ug/ml [20]: 64%; viability at 48 h, 9.36 ug/ml [21]: 93%; IC50 [22]: > 196 µM
CO[C@H]1/C=C/O[C@@]2(C)Oc3c(C)c(O)c4c(O)c(c(/C=N/N5CCN(C)CC5)c(O)c4c3C2=O)NC(=O)/C(C)=C\C=C\[C@H](C)[C@H](O)[C@@H](C)[C@@H](O)[C@@H](C)[C@H](OC(C)=O)[C@@H]1C [RIFAMPIN] |  | 152 (≈ 125 µg/mL) |  | 0.02 (≈ 0.0165 µg/mL) | 
